Laboratory results published in ChEMBL document CHEMBL1149586 (Bioorg Med Chem, 2007).
pIC50: −log10 of the molar value.

Tests used:
Interstitial collagenase = target: T1, Interstitial collagenase (Homo sapiens, UniProt P03956); assay: Inhibition of MMP1
T1 sequence (P03956 whole entry): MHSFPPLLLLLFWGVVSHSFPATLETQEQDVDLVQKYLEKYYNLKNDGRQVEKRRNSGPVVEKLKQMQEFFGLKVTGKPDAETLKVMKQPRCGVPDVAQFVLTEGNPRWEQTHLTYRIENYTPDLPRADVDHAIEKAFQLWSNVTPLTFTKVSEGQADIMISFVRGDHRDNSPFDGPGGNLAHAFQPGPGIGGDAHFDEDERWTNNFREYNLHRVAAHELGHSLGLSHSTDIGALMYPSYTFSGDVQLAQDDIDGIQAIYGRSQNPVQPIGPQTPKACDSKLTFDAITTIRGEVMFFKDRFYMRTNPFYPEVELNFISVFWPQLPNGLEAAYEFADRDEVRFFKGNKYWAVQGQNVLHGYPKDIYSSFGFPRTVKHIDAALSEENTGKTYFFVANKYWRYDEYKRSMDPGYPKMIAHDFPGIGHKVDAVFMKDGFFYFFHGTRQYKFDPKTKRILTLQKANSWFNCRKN

[1] = target: 72 kDa type IV collagenase (Homo sapiens, UniProt P08253); assay: Inhibition of MMP2
Summary of the method: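 Incubated with compound at 1 to 5000 nM. Started with a fluorogenic quenched peptide substrate (1–10 nM). Initial hydrolysis rate, with (Vi) and without (Vo) compound, was followed by fluorescence.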

Stromelysin-1 = Stromelysin-1 (Homo sapiens, UniProt P08254); assay: Inhibition of MMP3
[2] = target: Matrix metalloproteinase-9 (Homo sapiens, UniProt P14780); assay: Inhibition of MMP9
[3] = target: Matrix metalloproteinase-14 (Homo sapiens, UniProt P50281); assay: Inhibition of MMP14
Neutrophil collagenase = Neutrophil collagenase (Homo sapiens, UniProt P22894); assay: Inhibition of MMP8
Summary of the method: (§1)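 Human recombinant pro-enzymes, freshly activated with p-aminophenylmercuric acetate at 37 °C for 2 h. Used at 0.6 nM for MMP-13 and 3.8 nM for MMP-8. Incubated with compound from 1 to 5000 nM. Assay began with addition of a fluorogenic substrate (1–10 nM). Initial rates of peptide cleavage were measured fluorimetrically, with (Vi) and without (Vo) compound.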

Collagenase 3 = Collagenase 3 (Homo sapiens, UniProt P45452); assay: Inhibition of MMP13; summary of the method: as §1

Chain of Stromelysin-1 (P08254 whole entry): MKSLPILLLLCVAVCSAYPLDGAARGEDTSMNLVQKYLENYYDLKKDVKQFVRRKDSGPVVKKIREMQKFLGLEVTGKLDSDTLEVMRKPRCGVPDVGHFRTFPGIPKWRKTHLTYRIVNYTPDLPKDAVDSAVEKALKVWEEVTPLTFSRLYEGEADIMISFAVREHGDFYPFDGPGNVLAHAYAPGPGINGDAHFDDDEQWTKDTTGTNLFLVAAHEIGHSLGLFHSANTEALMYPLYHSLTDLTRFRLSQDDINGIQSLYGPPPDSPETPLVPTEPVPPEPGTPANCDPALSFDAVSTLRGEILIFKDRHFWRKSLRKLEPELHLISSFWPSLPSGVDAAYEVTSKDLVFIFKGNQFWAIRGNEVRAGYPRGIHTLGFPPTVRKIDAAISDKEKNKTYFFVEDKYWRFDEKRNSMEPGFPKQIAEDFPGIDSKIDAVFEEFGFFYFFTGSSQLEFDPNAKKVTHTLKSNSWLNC
Chain of 72 kDa type IV collagenase (P08253 whole entry): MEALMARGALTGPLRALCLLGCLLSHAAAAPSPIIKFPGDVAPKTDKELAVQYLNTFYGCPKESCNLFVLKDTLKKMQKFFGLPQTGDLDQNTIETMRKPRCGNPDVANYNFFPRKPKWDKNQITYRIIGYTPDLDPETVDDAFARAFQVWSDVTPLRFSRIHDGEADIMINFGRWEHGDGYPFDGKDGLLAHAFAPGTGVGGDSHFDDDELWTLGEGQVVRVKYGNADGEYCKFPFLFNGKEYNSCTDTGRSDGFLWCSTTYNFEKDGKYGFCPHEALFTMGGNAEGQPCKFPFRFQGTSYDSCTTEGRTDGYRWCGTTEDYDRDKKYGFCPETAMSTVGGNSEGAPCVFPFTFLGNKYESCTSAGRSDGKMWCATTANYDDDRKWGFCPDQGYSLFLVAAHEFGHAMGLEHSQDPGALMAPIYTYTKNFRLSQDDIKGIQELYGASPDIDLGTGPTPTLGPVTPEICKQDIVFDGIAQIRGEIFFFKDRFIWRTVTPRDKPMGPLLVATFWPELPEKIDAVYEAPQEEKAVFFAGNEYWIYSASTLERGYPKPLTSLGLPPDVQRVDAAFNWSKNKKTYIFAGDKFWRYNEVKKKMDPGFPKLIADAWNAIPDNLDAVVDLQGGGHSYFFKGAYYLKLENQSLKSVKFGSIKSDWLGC
Chain of Matrix metalloproteinase-9 (P14780 whole entry): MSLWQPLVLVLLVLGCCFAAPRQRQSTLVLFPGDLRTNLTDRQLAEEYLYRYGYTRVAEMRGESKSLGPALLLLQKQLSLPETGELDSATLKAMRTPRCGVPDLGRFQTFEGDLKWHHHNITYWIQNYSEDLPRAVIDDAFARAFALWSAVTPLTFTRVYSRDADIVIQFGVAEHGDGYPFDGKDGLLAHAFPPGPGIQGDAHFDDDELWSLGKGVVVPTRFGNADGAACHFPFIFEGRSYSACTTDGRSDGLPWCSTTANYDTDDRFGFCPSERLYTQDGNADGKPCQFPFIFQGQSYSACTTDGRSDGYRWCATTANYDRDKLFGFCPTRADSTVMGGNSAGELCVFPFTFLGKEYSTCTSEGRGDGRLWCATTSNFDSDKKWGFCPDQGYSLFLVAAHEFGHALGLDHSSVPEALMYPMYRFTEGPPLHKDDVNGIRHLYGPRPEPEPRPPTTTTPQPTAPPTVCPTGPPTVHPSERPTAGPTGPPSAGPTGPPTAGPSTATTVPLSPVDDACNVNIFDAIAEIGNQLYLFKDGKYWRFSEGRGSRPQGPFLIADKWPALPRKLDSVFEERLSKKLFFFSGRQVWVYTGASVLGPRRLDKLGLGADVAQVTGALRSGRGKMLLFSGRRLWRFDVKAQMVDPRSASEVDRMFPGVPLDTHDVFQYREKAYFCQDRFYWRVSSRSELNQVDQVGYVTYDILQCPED
Chain of Neutrophil collagenase (P22894 whole entry): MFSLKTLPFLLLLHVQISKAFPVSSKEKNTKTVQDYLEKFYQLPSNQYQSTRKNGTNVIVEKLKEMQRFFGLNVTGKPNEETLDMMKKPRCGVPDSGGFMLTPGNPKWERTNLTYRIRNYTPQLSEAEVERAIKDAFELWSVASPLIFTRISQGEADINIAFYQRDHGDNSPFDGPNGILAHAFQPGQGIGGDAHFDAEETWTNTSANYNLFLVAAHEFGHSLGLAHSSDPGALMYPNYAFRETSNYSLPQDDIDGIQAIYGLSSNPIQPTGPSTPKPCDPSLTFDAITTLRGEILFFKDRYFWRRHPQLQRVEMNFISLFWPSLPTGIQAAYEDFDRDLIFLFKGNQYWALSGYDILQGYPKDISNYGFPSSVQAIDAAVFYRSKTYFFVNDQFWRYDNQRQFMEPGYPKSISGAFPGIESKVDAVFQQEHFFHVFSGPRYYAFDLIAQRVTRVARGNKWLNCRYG

## CCCCCC/C=C(\CC(=O)NO)C(=O)N[C@@H](Cc1c[nH]c2ccccc12)C(=O)NC
Interstitial collagenase
  pIC50: 4.49
[1]
  pIC50: 6.91
Stromelysin-1
  pIC50: < 5.00
[2]
  pIC50: < 5.00
[3]
  pIC50: 5.58
Neutrophil collagenase
  pIC50: 7.00
Collagenase 3
  pIC50: 6.91

## C/C=C/C=C(\CC(=O)NO)C(=O)N[C@@H](Cc1c[nH]c2ccccc12)C(=O)NC
Interstitial collagenase
  pIC50: 6.01
[1]
  pIC50: 4.11
Stromelysin-1
  pIC50: 5.06
[2]
  pIC50: 6.01
[3]
  pIC50: 6.04

## CNC(=O)[C@H](Cc1c[nH]c2ccccc12)NC(=O)/C(=C/C=C/c1ccccc1)CC(=O)NO
Interstitial collagenase
  pIC50: 5.91
[1]
  pIC50: 6.92
Stromelysin-1
  pIC50: 4.68
[2]
  pIC50: 7.42
[3]
  pIC50: 5.60

## CNC(=O)[C@H](Cc1c[nH]c2ccccc12)NC(=O)/C(=C/CCc1ccccc1)CC(=O)NO
Interstitial collagenase
  pIC50: 5.04
[1]
  pIC50: 6.55
Stromelysin-1
  pIC50: 5.72
[2]
  pIC50: 7.35
[3]
  pIC50: 4.27

## CNC(=O)[C@H](Cc1c[nH]c2ccccc12)NC(=O)/C(=C/C(C)C)CC(=O)NO
Interstitial collagenase
  pIC50: 7.74
[1]
  pIC50: 8.04
[2]
  pIC50: 7.77
[3]
  pIC50: 8.00

## CNC(=O)[C@H](Cc1c[nH]c2ccccc12)NC(=O)[C@@H](CC(=O)NO)CC(C)C [ILOMASTAT]
[3]
  pIC50: 7.87
